Test results: PMC10205660 (Chemistry (Weinheim an der Bergstrasse, Germany), 2023)
Like-named read-outs stand apart in the source and are kept apart here.

Tests used:
Format in all cases: cell-based
[1] = system: MCF7, K562 and A549 cell lines; assay: Antiproliferative activity, statements in text without a single cell line; settings: for antiproliferative activity at highest concentration: at 4 μM; for fold reduction in activity compared to cruentaren A: versus cruentaren A, cell line not stated
MCF7 (breast cancer) = assay: Antiproliferative activity, MCF7
A549 (lung cancer) = assay: Antiproliferative activity, A549; settings: Homo sapiens
K562 (leukemia) = assay: Antiproliferative activity, K562
[2] = system: Hsp90-dependent client proteins (pAkt, Cyclin D1, GLUT1), Hsp70, Hsp90 in MCF7 cells; settings: MCF7, 48 h, Western blot; versus vehicle 0.25% DMSO
How it was run: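 MCF7 cells exposed to test compound at the stated amounts for 48 h, alongside vehicle (0.25% DMSO) and 1 μM geldanamycin as the reference Hsp90 inhibitor. Cell lysates were immunoblotted for pAkt, Cyclin D1, GLUT1, Hsp70, Hsp90 and F1F0 ATP synthase.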

[3] = Homo sapiens, MCF7, read-out: IC50 values MCF7
[4] = A549, read-out: IC50 values A549
[5] = Homo sapiens, K562, read-out: IC50 values K562
[6] = Homo sapiens, MCF7, read-out: IC50 values MCF7, MCF7
[7] = Homo sapiens, K562, read-out: IC50 values K562, K562

## CCC[C@H](O)[C@@H](C)C(=O)NC/C=C\C[C@@H](C)[C@@H](OC(C)=O)[C@H](C)[C@@H]1C/C=C\C[C@H](C)[C@H](OC(C)=O)Cc2cc(OC)cc(O)c2C(=O)O1 [Compound 11, (2R,3R,4R,Z)-2-((3S,8S,9R,Z)-9-acetoxy-14-hydroxy-12-methoxy-8-methyl-1-oxo-3,4,7,8,9,10-hexahydro-1H-benzo[c][1]oxacyclododecin-3-yl)-8-((2R,3S)-3-hydroxy-2-methylhexanamido)-4-methyloct-6-en-3-yl acetate]
[1]
  antiproliferative activity at highest concentration: inactive
MCF7 (breast cancer); [3]
  IC50: > 4000 nM
A549 (lung cancer); [4]
  IC50: > 4000 nM
K562 (leukemia); [5]
  IC50: > 4000 nM

## CCC[C@H](O)[C@@H](C)C(=O)NC/C=C\C[C@@H](C)[C@@H](O)[C@H](C)[C@@H]1C/C=C\C[C@H](C)[C@H](OC(=O)CN)Cc2cc(OC)cc(O)c2C(=O)O1 [Compound 3, (3S,8S,9R,Z)-14-hydroxy-3-((2S,3R,4R,Z)-3-hydroxy-8-((2R,3S)-3-hydroxy-2-methylhexanamido)-4-methyloct-6-en-2-yl)-12-methoxy-8-methyl-1-oxo-3,4,7,8,9,10-hexahydro-1H-benzo[c][1]oxacyclododecin-9-yl glycinate]
MCF7 (breast cancer); [3]
  IC50: 87.5 nM
A549 (lung cancer); [4]
  IC50: 1740 nM
K562 (leukemia); [5]
  IC50: 14.8 nM
K562 (leukemia); K562, versus cruentaren A
  fold difference of IC50 versus cruentaren A: 10 fold

## CCC[C@H](O)[C@@H](C)C(=O)NC[C@H](O)[C@H](O)C[C@@H](C)[C@@H](O)[C@H](C)[C@@H]1C/C=C\C[C@H](C)[C@H](O)Cc2cc(OC)cc(O)c2C(=O)O1 [Compound 14, (2R,3S)-N-((2S,3R,5R,6R,7S)-7-((3S,8S,9R,Z)-9,14-dihydroxy-12-methoxy-8-methyl-1-oxo-3,4,7,8,9,10-hexahydro-1H-benzo[c][1]oxacyclododecin-3-yl)-2,3,6-trihydroxy-5-methyloctyl)-3-hydroxy-2-methylhexanamide]
[1]
  fold reduction in activity compared to cruentaren A: ~ 40 fold
MCF7 (breast cancer); [6]
  IC50: 189 nM
A549 (lung cancer); [4]
  IC50: 1540 nM
K562 (leukemia); [7]
  IC50: 1270 nM

## CCC[C@H](O)[C@@H](C)C(=O)NC/C=C\C[C@@H](C)[C@@H](O)[C@H](C)[C@@H]1C/C=C\C[C@H](C)[C@H](OC(=O)[C@H](N)C(C)C)Cc2cc(OC)cc(O)c2C(=O)O1 [Compound 5, (3S,8S,9R,Z)-14-hydroxy-3-((2S,3R,4R,Z)-3-hydroxy-8-((2R,3S)-3-hydroxy-2-methylhexanamido)-4-methyloct-6-en-2-yl)-12-methoxy-8-methyl-1-oxo-3,4,7,8,9,10-hexahydro-1H-benzo[c][1]oxacyclododecin-9-yl D-valinate]
MCF7 (breast cancer); [6]
  IC50: 101 nM
A549 (lung cancer); [4]
  IC50: 1330 nM
K562 (leukemia); [7]
  IC50: 968 nM

## CCC[C@H](O)[C@@H](C)C(=O)NC/C=C\C[C@@H](C)[C@@H](O)[C@H](C)[C@@H]1C/C=C\C[C@H](C)[C@H](OC(=O)[C@@H](C)N)Cc2cc(OC)cc(O)c2C(=O)O1 [Compound 4, (3S,8S,9R,Z)-14-hydroxy-3-((2S,3R,4R,Z)-3-hydroxy-8-((2R,3S)-3-hydroxy-2-methylhexanamido)-4-methyloct-6-en-2-yl)-12-methoxy-8-methyl-1-oxo-3,4,7,8,9,10-hexahydro-1H-benzo[c][1]oxacyclododecin-9-yl D-alaninate]
MCF7 (breast cancer); [6]
  IC50: 55.5 nM
A549 (lung cancer); [4]
  IC50: 2450 nM
[2]
  levels of Hsp70 and Hsp90 (heat shock response): remained at the same level as vehicle control
K562 (leukemia); [7]
  IC50: 1320 nM

## CCC[C@H](O)[C@@H](C)C(=O)NC/C=C/C[C@@H](C)[C@@H](O)[C@H](C)[C@@H]1C/C=C\C[C@H](C)[C@H](O)Cc2cc(OC)cc(O)c2C(=O)O1 [Compound 16, (2R,3S)-N-((5R,6R,7S,E)-7-((3S,8S,9R,Z)-9,14-dihydroxy-12-methoxy-8-methyl-1-oxo-3,4,7,8,9,10-hexahydro-1H-benzo[c][1]oxacyclododecin-3-yl)-6-hydroxy-5-methyloct-2-en-1-yl)-3-hydroxy-2-methylhexanamide]
MCF7 (breast cancer); [6]
  IC50: 6.37 nM
A549 (lung cancer); [4]
  IC50: 1750 nM
[2]
  levels of Hsp70 and Hsp90 (heat shock response): remained at the same level as vehicle control
K562 (leukemia); [7]
  IC50: 48.3 nM

## CCC[C@H](O)[C@@H](C)C(=O)NCCCC[C@@H](C)[C@@H](O)[C@H](C)[C@@H]1CCCC[C@H](C)[C@H](O)Cc2cc(OC)cc(O)c2C(=O)O1 [Compound 12, (2R,3S)-N-((5R,6R,7S)-7-((3S,8S,9R)-9,14-dihydroxy-12-methoxy-8-methyl-1-oxo-3,4,5,6,7,8,9,10-octahydro-1H-benzo[c][1]oxacyclododecin-3-yl)-6-hydroxy-5-methyloctyl)-3-hydroxy-2-methylhexanamide]
MCF7 (breast cancer); [6]
  IC50: 179 nM
A549 (lung cancer); [4]
  IC50: 4000 nM
K562 (leukemia); [7]
  IC50: 1390 nM

## CCC[C@H](O)[C@@H](C)C(=O)NC/C=C\C[C@@H](C)[C@@H](O)[C@H](C)[C@@H]1C/C=C\C[C@H](C)C(=O)Cc2cc(OC)cc(O)c2C(=O)O1 [Compound 2, (2R,3S)-3-hydroxy-N-((5R,6R,7S,Z)-6-hydroxy-7-((3S,8S,Z)-14-hydroxy-12-methoxy-8-methyl-1,9-dioxo-3,4,7,8,9,10-hexahydro-1H-benzo[c][1]oxacyclododecin-3-yl)-5-methyloct-2-en-1-yl)-2-methylhexanamide]
MCF7 (breast cancer); [3]
  IC50: 972 nM
A549 (lung cancer); [4]
  IC50: 1640 nM
K562 (leukemia); [5]
  IC50: 1280 nM

## CCC[C@H](O)[C@@H](C)C(=O)NC/C=C\C[C@@H](C)[C@@H](O)[C@H](C)[C@@H]1C/C=C\C[C@H](C)[C@H](OC(C)=O)Cc2cc(OC)cc(O)c2C(=O)O1 [Compound 10, (3S,8S,9R,Z)-14-hydroxy-3-((2S,3R,4R,Z)-3-hydroxy-8-((2R,3S)-3-hydroxy-2-methylhexanamido)-4-methyloct-6-en-2-yl)-12-methoxy-8-methyl-1-oxo-3,4,7,8,9,10-hexahydro-1H-benzo[c][1]oxacyclododecin-9-yl acetate]
MCF7 (breast cancer); Homo sapiens, MCF7, read-out: IC50 MCF7, MCF7
  IC50: 170 nM
MCF7 (breast cancer); [6]
  IC50: 174 nM
A549 (lung cancer); A549, read-out: IC50 A549
  IC50: 1960 nM
A549 (lung cancer); [4]
  IC50: 1960 nM
K562 (leukemia); Homo sapiens, K562, read-out: IC50 K562, K562
  IC50: 1160 nM
K562 (leukemia); [7]
  IC50: 1160 nM

## CCC[C@H](OC(C)=O)[C@@H](C)C(=O)NC/C=C\C[C@@H](C)[C@@H](OC(C)=O)[C@H](C)[C@@H]1C/C=C\C[C@H](C)[C@H](OC(C)=O)Cc2cc(OC)cc(O)c2C(=O)O1 [Compound 9, (2R,3R,4R,Z)-2-((3S,8S,9R,Z)-9-acetoxy-14-hydroxy-12-methoxy-8-methyl-1-oxo-3,4,7,8,9,10-hexahydro-1H-benzo[c][1]oxacyclododecin-3-yl)-8-((2R,3S)-3-acetoxy-2-methylhexanamido)-4-methyloct-6-en-3-yl acetate]
[1]
  antiproliferative activity at highest concentration: inactive
MCF7 (breast cancer); [3]
  IC50: > 4000 nM
A549 (lung cancer); [4]
  IC50: > 4000 nM
K562 (leukemia); [5]
  IC50: > 4000 nM

## CCC[C@H](OC(C)=O)[C@@H](C)C(=O)NC/C=C\C[C@@H](C)[C@@H](O)[C@H](C)[C@@H]1C/C=C\C[C@H](C)[C@H](OC(C)=O)Cc2cc(OC)cc(O)c2C(=O)O1 [Compound 8, (2R,3S)-1-(((5R,6R,7S,Z)-7-((3S,8S,9R,Z)-9-acetoxy-14-hydroxy-12-methoxy-8-methyl-1-oxo-3,4,7,8,9,10-hexahydro-1H-benzo[c][1]oxacyclododecin-3-yl)-6-hydroxy-5-methyloct-2-en-1-yl)amino)-2-methyl-1-oxohexan-3-yl acetate]
MCF7 (breast cancer); [3]
  IC50: 574 nM
A549 (lung cancer); [4]
  IC50: 3360 nM
K562 (leukemia); [5]
  IC50: 1280 nM

## CCC[C@H](O)[C@@H](C)C(=O)NC[C@@H]1C[C@@H]1C[C@@H](C)[C@@H](O)[C@H](C)[C@@H]1C/C=C\C[C@H](C)[C@H](O)Cc2cc(OC)cc(O)c2C(=O)O1 [Compound 15, (2R,3S)-N-(((1R,2R)-2-((2R,3R,4S)-4-((3S,8S,9R,Z)-9,14-dihydroxy-12-methoxy-8-methyl-1-oxo-3,4,7,8,9,10-hexahydro-1H-benzo[c][1]oxacyclododecin-3-yl)-3-hydroxy-2-methylpentyl)cyclopropyl)methyl)-3-hydroxy-2-methylhexanamide]
[1]
  fold reduction in activity compared to cruentaren A: 100 fold
MCF7 (breast cancer); [6]
  IC50: 520 nM
A549 (lung cancer); [4]
  IC50: 1240 nM
K562 (leukemia); [7]
  IC50: 1120 nM

## COC1=C2C[C@@H](C)C[C@H](OC)[C@H](O)[C@@H](C)/C=C(\C)[C@H](OC(N)=O)[C@@H](OC)/C=C\C=C(/C)C(=O)NC(=CC1=O)C2=O [geldanamycin, reference compound]
[2]
  levels of Hsp70 and Hsp90 (heat shock response): increased

## CCC[C@H](OC(=O)[C@H](N)Cc1ccccc1)[C@@H](C)C(=O)NC/C=C\C[C@@H](C)[C@@H](O)[C@H](C)[C@@H]1C/C=C\C[C@H](C)[C@H](OC(=O)[C@H](N)Cc2ccccc2)Cc2cc(OC)cc(O)c2C(=O)O1 [Compound 7, (2R,3S)-1-(((5R,6R,7S,Z)-7-((3S,8S,9R,Z)-9-((D-phenylalanyl)oxy)-14-hydroxy-12-methoxy-8-methyl-1-oxo-3,4,7,8,9,10-hexahydro-1H-benzo[c][1]oxacyclododecin-3-yl)-6-hydroxy-5-methyloct-2-en-1-yl)amino)-2-methyl-1-oxohexan-3-yl D-phenylalaninate]
MCF7 (breast cancer); [6]
  IC50: 51 nM
MCF7 (breast cancer); read-out: IC50 values MCF7, MCF7
  IC50: 51.3 nM
A549 (lung cancer); [4]
  IC50: 2460 nM
K562 (leukemia); [7]
  IC50: 65 nM
K562 (leukemia); read-out: IC50 values K562, K562
  IC50: 64.6 nM

## CCC[C@H](O)[C@@H](C)C(=O)NC/C=C\C[C@@H](C)[C@@H](O)[C@H](C)[C@@H]1C/C=C\C[C@H](C)[C@H](OC(=O)[C@H](N)Cc2ccccc2)Cc2cc(OC)cc(O)c2C(=O)O1 [Compound 6, (3S,8S,9R,Z)-14-hydroxy-3-((2S,3R,4R,Z)-3-hydroxy-8-((2R,3S)-3-hydroxy-2-methylhexanamido)-4-methyloct-6-en-2-yl)-12-methoxy-8-methyl-1-oxo-3,4,7,8,9,10-hexahydro-1H-benzo[c][1]oxacyclododecin-9-yl D-phenylalaninate]
MCF7 (breast cancer); [6]
  IC50: 114 nM
A549 (lung cancer); [4]
  IC50: 1280 nM
K562 (leukemia); [7]
  IC50: 1120 nM
